Test results: ChEMBL document CHEMBL3112392, “Cytotoxicity and DNA binding property of triphenylethylene-coumarin hybrids with two amino side chains” (Bioorg Med Chem Lett, 2014)
Activity calls are given as the source filed them. The calls are words filed in the database; no cut-off is given here.

Tests used:
MCF7 = experiment: Cytotoxicity against human MCF7 cells after 48 hrs by MTT assay; type: functional, cell-based; conditions: for IC50: MCF7, 48 h
In short: (§1)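 Antiproliferative screen in human tumour lines; IC50 values derived, with cisplatin as positive control.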

K562 = experiment: Cytotoxicity against human K562 cells after 48 hrs by MTT assay; type: functional, cell-based; conditions: for IC50: K562, 48 h; in short: as §1
[1] = Cytotoxicity against mouse skull osteoblasts at 100 uM after 48 hrs by MTT assay relative to control; type: cell-based; conditions: osteoblast
In short: (§2)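 Primary osteoblasts were isolated from newborn mouse skull and exposed to compounds at five concentrations for 48 h. Induced cell death was measured by MTT assay and expressed as % cytotoxicity.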

[2] = Cytotoxicity against mouse skull osteoblasts at 40 uM after 48 hrs by MTT assay relative to control; type: cell-based; conditions: osteoblast; in short: as §2
[3] = Cytotoxicity against mouse skull osteoblasts at 20 uM after 48 hrs by MTT assay relative to control; type: cell-based; conditions: osteoblast; in short: as §2
[4] = Cytotoxicity against mouse skull osteoblasts at 10 uM after 48 hrs by MTT assay relative to control; type: cell-based; conditions: osteoblast; in short: as §2
[5] = Cytotoxicity against mouse skull osteoblasts at 1 uM after 48 hrs by MTT assay relative to control; type: cell-based; conditions: osteoblast; in short: as §2
A549 = experiment: Cytotoxicity against human A549 cells after 48 hrs by MTT assay; type: functional, cell-based; conditions: A549, 48 h; in short: as §1
HeLa = experiment: Cytotoxicity against human HeLa cells after 48 hrs by MTT assay; type: functional, cell-based; in short: as §1
DNA [6] = experiment: Binding affinity to calf thymus DNA assessed as change in melting temperature at 5 uM after 10 mins by thermal denaturation assay; type: nucleic-acid assay; conditions: Bos taurus
DNA [7] = experiment: Binding affinity to calf thymus DNA assessed as melting temperature at 5 uM after 10 mins by thermal denaturation assay (reference value: 67 degC); type: nucleic-acid assay; conditions: Bos taurus
DNA [8] = experiment: Binding affinity to calf thymus DNA assessed as intercalation at 20 uM after 10 mins measured at 350 to 500 nm wavelength by circular dichroism spectroscopic analysis; type: nucleic-acid assay; conditions: Bos taurus
In short: (§3)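 Circular dichroism: spectra of Ct-DNA (5.0 × 10^-5 M) recorded with or without compound (2.0 × 10^-5 M). Buffer was 10 mM phosphate pH 7.4 with 50 mM NaCl and 2% DMSO, at 25 °C.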

DNA [9] = experiment: Binding affinity to calf thymus DNA assessed as decrease in intensity of negative band at 20 uM after 10 mins measured at 246 nm wavelength by circular dichroism spectroscopic analysis; type: nucleic-acid assay; conditions: Bos taurus; in short: as §3
DNA [10] = experiment: Binding affinity to calf thymus DNA assessed as increase in intensity of positive band at 20 uM after 10 mins measured at 277 nm wavelength by circular dichroism spectroscopic analysis; type: nucleic-acid assay; conditions: Bos taurus; in short: as §3
DNA [11] = experiment: Binding affinity to calf thymus DNA assessed as hyperchromicity at 10 uM after 10 mins by UV-vis spectrophotometric analysis; type: nucleic-acid assay; conditions: Bos taurus
In short: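 UV–vis absorption titration: 1.0 × 10^-5 M compound in 10 mM phosphate buffer pH 7.4 with 50 mM NaCl and 2% DMSO at 25 °C, with increasing Ct-DNA. Spectral changes were followed, and binding was fitted at the absorption maximum.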

DNA [12] = experiment: Binding affinity to calf thymus DNA after 10 mins by Stern-Volmer plot analysis; type: nucleic-acid assay; conditions: Bos taurus
In short: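 Fluorescence titration: 5.0 × 10^-5 M compound in 10 mM phosphate buffer pH 7.4 with 50 mM NaCl and 2% DMSO at 25 °C, Ct-DNA added stepwise. Excitation wavelength set per compound (318–339 nm); excitation and emission slits 10.0 nm; emission read near 455 nm. F/F0 plotted against Ct-DNA concentration and analysed by Stern–Volmer plot.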

Row | ΔTm (DNA [6]) [°C] | Tm (DNA [7]) [°C] | Activity (DNA [8]) | Activity (DNA [9]) | Activity (DNA [10]) | Activity (DNA [11]) [%] | Kb (DNA [12]) | SMILES | Activity (MCF7) | Activity (K562) | Activity [1] [%] | Activity [2] [%] | Activity [3] [%] | Activity [4] [%] | Activity [5] [%] | IC50 (MCF7) [µM] | IC50 (K562) [µM] | IC50 (A549) [µM] | IC50 (HeLa) [µM]
1 | – | – | – | – | – | – | – | O=c1oc2ccccc2c(-c2ccc(O)cc2)c1-c1ccc(O)cc1 | inactive | inactive | – | – | – | – | – | – | – | – | –
2 | – | – | – | – | – | – | – | O=c1oc2ccccc2c(-c2ccc(OCCN3CCCC3)cc2)c1-c1ccc(OCCN2CCCC2)cc1 | – | – | 39.5 | 20.4 | 8.4 | -0.5 | 0.1 | 16.6 | 7.54 | 8.79 | 8.25
3 | – | – | – | – | – | – | – | O=c1oc2ccccc2c(-c2ccc(OCCN3CCOCC3)cc2)c1-c1ccc(OCCN2CCOCC2)cc1 | – | – | – | – | – | – | – | > 100 | > 100 | > 100 | > 100
4 | – | – | – | – | – | – | – | O=c1oc2cc(OCCN3CCOCC3)ccc2c(-c2ccccc2)c1-c1ccc(OCCN2CCOCC2)cc1 | – | – | – | – | – | – | – | > 100 | > 100 | > 100 | > 100
5 | – | – | – | – | – | – | – | O=c1oc2cc(O)ccc2c(-c2ccccc2)c1-c1ccc(O)cc1 | inactive | inactive | – | – | – | – | – | – | – | – | –
6 | 1.7 | 68.8 | Active | Active | Active | 8 | 6 ×10³ /M | CCN(CC)CCOc1ccc(-c2c(-c3ccccc3)c3ccc(OCCN(CC)CC)cc3oc2=O)cc1 | – | – | 31.7 | 15.8 | 3.7 | -1.5 | -7.2 | 5.95 | 2.73 | 8.97 | 9.58
7 | – | – | – | – | – | – | – | O=c1oc2cc(OCCN3CCCC3)ccc2c(-c2ccccc2)c1-c1ccc(OCCN2CCCC2)cc1 | – | – | 32.8 | 16.4 | 5.2 | -5.6 | -2.5 | 6.63 | 5.46 | 7.35 | 4.7
8 | 3 | 70 | Active | Active | Active | 16 | 1.2 ×10⁴ /M | O=c1oc2ccccc2c(-c2ccc(OCCN3CCCCC3)cc2)c1-c1ccc(OCCN2CCCCC2)cc1 | – | – | 40.3 | 22.3 | 10.6 | 1.6 | -3.2 | 4.29 | 5.44 | 7.28 | 4.36
9 | 4 | 71 | Active | Active | Active | 17 | 1.4 ×10⁴ /M | CN1CCN(CCOc2ccc(-c3c(-c4ccc(OCCN5CCN(C)CC5)cc4)c4ccccc4oc3=O)cc2)CC1 | – | – | – | – | – | – | – | 78.3 | 53.2 | 55.6 | 60.5
10 | 1.2 | 68.2 | Active | Active | Active | 6 | 7 ×10³ /M | O=c1oc2cc(OCCN3CCCCC3)ccc2c(-c2ccccc2)c1-c1ccc(OCCN2CCCCC2)cc1 | – | – | 33.4 | 18.6 | 4.9 | 3.7 | -6.5 | 6.53 | 4.9 | 5.21 | 5.08
11 | – | – | – | – | – | – | – | CN(C)CCOc1ccc(-c2c(-c3ccccc3)c3ccc(OCCN(C)C)cc3oc2=O)cc1 | – | – | 31.5 | 13.8 | 4.3 | -0.2 | -0.6 | 6.99 | 7.19 | 9.13 | 8.49
12 | 2.2 | 69.2 | Active | Active | Active | 8 | 5.2 ×10³ /M | CN1CCN(CCOc2ccc(-c3c(-c4ccccc4)c4ccc(OCCN5CCN(C)CC5)cc4oc3=O)cc2)CC1 | – | – | 31.6 | 14.6 | 3.2 | 0.6 | -2.4 | 3.47 | 3.23 | 4.7 | 3.68
13 | – | – | – | – | – | – | – | CN(C)CCOc1ccc(-c2c(-c3ccc(OCCN(C)C)cc3)c3ccccc3oc2=O)cc1 | – | – | – | – | – | – | – | 71.6 | 99.6 | > 100 | > 100
14 | 4.5 | 71.5 | Active | Active | Active | 17 | 1 ×10⁴ /M | CCN(CC)CCOc1ccc(-c2c(-c3ccc(OCCN(CC)CC)cc3)c3ccccc3oc2=O)cc1 | – | – | – | – | – | – | – | 50.1 | 56.2 | 46.3 | 45.2
